Experimental data published in ChEMBL document CHEMBL1137699, “Synthesis, antibacterial and anticonvulsant evaluations of some cyclic enaminones” (Eur J Med Chem, 2009).
≈ marks a conversion by molar mass, not a printed value. Calls of active or inactive are those of the source. The calls are words filed in the database; no cut-off is given here.

What was measured:
[1] = system: Mus musculus; assay: Anticonvulsant activity against maximal electroshock-induced seizures in mouse at 300 mg/kg, ip; format: functional, organism-based; parameters: dose 300 mg/kg
[2] = system: Mus musculus; assay: Anticonvulsant activity against subcutaneous pentylenetetrazole-induced seizures in mouse at 300 mg/kg, ip; format: functional, organism-based; parameters: dose 300 mg/kg
[3] = system: Mus musculus; assay: Anticonvulsant activity against maximal electroshock-induced seizures in mouse at <=100 mg/kg, ip; format: functional, organism-based
[4] = system: Mus musculus; assay: Anticonvulsant activity against subcutaneous pentylenetetrazole-induced seizures in mouse at <=100 mg/kg, ip; format: functional, organism-based
[5] = system: Staphylococcus; assay: Antibacterial activity against methicillin-sensitive coagulase-negative Staphylococcus clinical isolate after 18 hrs by NCCLS M7-A4 method; format: functional
Method in brief: (§1)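 Test compounds dissolved in 80% DMSO in water. Clinical isolates came from a MRSA reference laboratory culture collection. Final inoculum 10^7 CFU/ml, incubated 35 °C for 18 h. MIC taken as the lowest concentration completely inhibiting growth. Reference strains S. aureus ATCC 25923, S. epidermidis ATCC 12228 and E. faecalis ATCC 29212 served as test controls.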

[6] = system: Staphylococcus; assay: Antibacterial activity against methicillin-resistant coagulase-negative Staphylococcus clinical isolate after 18 hrs by NCCLS M7-A4 method; format: functional; method in brief: as §1
[7] = system: Haemophilus influenzae; assay: Antibacterial activity against Haemophilus influenzae clinical isolate after 18 hrs by NCCLS M7-A4 method; format: functional
Method in brief: (§2)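 Agar dilution on Mueller–Hinton agar with 5% sheep blood, per NCCLS/CLSI. Compounds were dissolved in 80% DMSO in water and tested over 0.12–16. Incubation was 35 °C for 18 h. MIC was read as the lowest concentration completely inhibiting growth. Line 4 used clinical isolates (n = 7 for H. influenzae).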

[8] = system: Streptococcus pneumoniae; assay: Antibacterial activity against Streptococcus pneumoniae clinical isolate after 18 hrs by NCCLS M7-A4 method; format: functional; method in brief: as §2
[9] = system: Enterococcus; assay: Antibacterial activity against vancomycin-resistant Enterococcus clinical isolate after 18 hrs by NCCLS M7-A4 method; format: functional; method in brief: as §1
[10] = system: Enterococcus; assay: Antibacterial activity against vancomycin-sensitive Enterococcus clinical isolate after 18 hrs by NCCLS M7-A4 method; format: functional; method in brief: as §1
[11] = system: Escherichia coli; assay: Antibacterial activity against Escherichia coli ATCC 25922 after 18 hrs by NCCLS M7-A4 method; format: functional, organism-based
Method in brief: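 Reference E. coli strain tested by NCCLS/CLSI agar dilution. Compounds were in 80% DMSO in water over a 0.12–16 dilution range, incubated at 35 °C for 18 h.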

[12] = system: Staphylococcus aureus; assay: Antibacterial activity against Staphylococcus aureus ATCC 25923 after 18 hrs by NCCLS M7-A4 method; format: functional, organism-based
Method in brief: (§3)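 Agar dilution on Mueller–Hinton agar, following NCCLS (now CLSI) guidance. Test compounds were dissolved in 80% DMSO in water and tested at 0.12 to 16. Plates were incubated at 35 °C for 18 h. The MIC was the lowest concentration giving complete growth inhibition.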

[13] = system: Staphylococcus epidermidis; assay: Antibacterial activity against Staphylococcus epidermidis ATCC 12228 after 18 hrs by NCCLS M7-A4 method; format: functional, organism-based; method in brief: as §3
[14] = system: Enterococcus faecalis; assay: Antibacterial activity against Enterococcus faecalis ATCC 29212 after 18 hrs by NCCLS M7-A4 method; format: functional, organism-based; method in brief: as §3
[15] = system: Haemophilus influenzae; assay: Antibacterial activity against Haemophilus influenzae ATCC 49247 after 18 hrs by NCCLS M7-A4 method; format: functional, organism-based; method in brief: as §2
[16] = system: Mus musculus; assay: Anticonvulsant activity against maximal electroshock-induced seizures in mouse at >100 to 300 mg/kg, ip; format: functional, organism-based; parameters: dose 300 mg/kg
[17] = system: Staphylococcus aureus; assay: Antibacterial activity against methicillin-susceptible Staphylococcus aureus clinical isolate after 18 hrs by NCCLS M7-A4 method; format: functional; method in brief: as §1
[18] = system: Staphylococcus aureus; assay: Antibacterial activity against methicillin-resistant Staphylococcus aureus clinical isolate after 18 hrs by NCCLS M7-A4 method; format: functional; method in brief: as §1
[19] = system: Mus musculus; assay: Anticonvulsant activity against subcutaneous pentylenetetrazole-induced seizures in mouse at >100 to 300 mg/kg, ip; format: functional, organism-based; parameters: dose 300 mg/kg

CCOC(=O)C1C(=O)C=C(Nc2ccc(F)cc2)CC1c1ccccc1 (stereo not drawn)
Activity [1]: inactive
Activity [2]: inactive

CCOC(=O)C1C(=O)C=C(Nc2cccc(Cl)c2)CC1C (stereo not drawn)
Activity [3]: Active
Activity [4]: Active

COC(=O)C1C(=O)C=C(Nc2ccc(N3CCN(C(=O)OC(C)(C)C)CC3)c(F)c2)CC1c1ccccc1 (stereo not drawn)
Activity [1]: inactive
Activity [2]: inactive

CN[C@H](CC(C)C)C(=O)N[C@H]1C(=O)N[C@@H](CC(N)=O)C(=O)N[C@H]2C(=O)N[C@H]3C(=O)N[C@H](C(=O)N[C@H](C(=O)O)c4cc(O)cc(O)c4-c4cc3ccc4O)[C@H](O)c3ccc(c(Cl)c3)Oc3cc2cc(c3O[C@@H]2O[C@H](CO)[C@@H](O)[C@H](O)[C@H]2O[C@H]2C[C@](C)(N)[C@H](O)[C@H](C)O2)Oc2ccc(cc2Cl)[C@H]1O [VANCOMYCIN]
MIC [5]: 1 µg/mL (≈ 0.69 µM)
MIC [6]: 2 µg/mL (≈ 1.38 µM)
MIC [7]: > 32 µg/mL
MIC [8]: 0.25 µg/mL (≈ 0.173 µM)
MIC [9]: 8 µg/mL (≈ 5.52 µM)
MIC [10]: 1 µg/mL (≈ 0.69 µM)
Activity [11]: inactive
Activity [12]: inactive
Activity [13]: inactive
Activity [14]: inactive
Activity [15]: inactive

CCOC(=O)C1C(=O)C=C(N2CCCC2)CC1c1ccccc1 (stereo not drawn)
Activity [16]: Active

COC(=O)C1C(=O)C=C(NCCCc2ccccc2)CC1c1ccccc1 (stereo not drawn)
Activity [1]: inactive
Activity [2]: inactive

CCOC(=O)C1C(=O)C=C(Nc2ccc(O)cc2)CC1c1ccccc1 (stereo not drawn)
Activity [1]: inactive
Activity [2]: inactive

CCOC(=O)C1C(=O)C=C(Nc2ccc(Cl)cn2)CC1c1ccccc1 (stereo not drawn)
Activity [1]: inactive
Activity [2]: inactive

CCOC(=O)C1C(=O)C=C(Nc2ccccc2)CC1c1ccccc1 (stereo not drawn)
Activity [1]: inactive
Activity [2]: inactive

COC(=O)C1C(=O)C=C(NCCCCc2ccccc2)CC1c1ccccc1 (stereo not drawn)
Activity [1]: inactive
Activity [2]: inactive

CCOC(=O)C1C(=O)C=C(N2CCN(c3ccc([N+](=O)[O-])cc3F)CC2)CC1C (stereo not drawn)
Activity [1]: inactive
Activity [2]: inactive

CCOC(=O)C1C(=O)C=C(NCCc2ccccc2)CC1c1ccccc1 (stereo not drawn)
Activity [1]: inactive
Activity [2]: inactive

O=C1O[C@@H](Cn2ccnn2)CN1c1ccc(N2CCOCC2)c(F)c1
MIC [17]: 0.5 µg/mL (≈ 1.44 µM)
MIC [18]: 0.5 µg/mL (≈ 1.44 µM)
MIC [5]: 1 µg/mL (≈ 2.88 µM)
MIC [6]: 0.5 µg/mL (≈ 1.44 µM)
MIC [7]: 32 µg/mL (≈ 92.1 µM)
MIC [8]: 0.5 µg/mL (≈ 1.44 µM)
MIC [9]: 0.5 µg/mL (≈ 1.44 µM)
MIC [10]: 0.5 µg/mL (≈ 1.44 µM)
Activity [11]: inactive
Activity [12]: inactive
Activity [13]: inactive
Activity [14]: inactive
Activity [15]: inactive

COC(=O)C1C(=O)C=C(NC[C@H]2CN(c3ccc(N4CCOCC4)c(F)c3)C(=O)O2)CC1c1ccccc1 (stereo partly drawn)
Activity [1]: inactive
Activity [2]: inactive
MIC [17]: > 16 µg/mL
MIC [5]: > 16 µg/mL
MIC [7]: > 16 µg/mL
MIC [8]: > 16 µg/mL
MIC [10]: > 16 µg/mL
Activity [11]: inactive
Activity [12]: inactive
Activity [13]: inactive
Activity [14]: inactive
Activity [15]: inactive

COC(=O)C1C(=O)C=C(Nc2ccc(N3CCN(C(=O)OC(C)(C)C)CC3)c(F)c2)CC1C (stereo not drawn)
Activity [1]: inactive
Activity [2]: inactive

COC(=O)C1C(=O)C=C(Nc2ccc(Cl)cn2)CC1c1ccccc1 (stereo not drawn)
Activity [1]: inactive
Activity [2]: inactive

CCOC(=O)C1C(=O)C=C(Nc2ccc(F)cc2)CC1C (stereo not drawn)
Activity [3]: Active
Activity [4]: Active

CCOC(=O)C1C(=O)C=C(Nc2ccc([N+](=O)[O-])cc2)CC1c1ccccc1 (stereo not drawn)
Activity [1]: inactive
Activity [2]: inactive

CCOC(=O)C1C(=O)C=C(Nc2ccc(N3CCOCC3)c(F)c2)CC1c1ccccc1 (stereo not drawn)
Activity [1]: inactive
Activity [2]: inactive
MIC [17]: > 16 µg/mL
MIC [5]: > 16 µg/mL
MIC [7]: > 16 µg/mL
MIC [8]: > 16 µg/mL
MIC [10]: > 16 µg/mL
Activity [11]: inactive
Activity [12]: inactive
Activity [13]: inactive
Activity [14]: inactive
Activity [15]: inactive

CCOC(=O)C1C(=O)C=C(Nc2ccc(Br)cc2)CC1c1ccccc1 (stereo not drawn)
Activity [1]: inactive
Activity [2]: inactive

COC(=O)C1C(=O)C=C(Nc2ccccc2)CC1c1ccccc1 (stereo not drawn)
Activity [19]: Active

COC(=O)C1C(=O)C=C(NC[C@H]2CN(c3ccc(N4CCOCC4)c(F)c3)C(=O)O2)CC1C (stereo partly drawn)
Activity [1]: inactive
Activity [2]: inactive
MIC [17]: > 16 µg/mL
MIC [5]: > 16 µg/mL
MIC [7]: > 16 µg/mL
MIC [8]: > 16 µg/mL
MIC [10]: > 16 µg/mL
Activity [11]: inactive
Activity [12]: inactive
Activity [13]: inactive
Activity [14]: inactive
Activity [15]: inactive

CCOC(=O)C1C(=O)C=C(Nc2ccc(Br)cc2)CC1C (stereo not drawn)
Activity [3]: Active
Activity [4]: Active

CCOC(=O)C1C(=O)C=C(Nc2ccc(N3CCN(C(=O)OC(C)(C)C)CC3)c(F)c2)CC1c1ccccc1 (stereo not drawn)
Activity [1]: inactive
Activity [2]: inactive

CCOC(=O)C1C(=O)C=C(NC[C@H]2CN(c3ccc(N4CCOCC4)c(F)c3)C(=O)O2)CC1C (stereo partly drawn)
Activity [1]: inactive
Activity [2]: inactive
MIC [17]: > 16 µg/mL
MIC [5]: > 16 µg/mL
MIC [7]: > 16 µg/mL
MIC [8]: > 16 µg/mL
MIC [10]: > 16 µg/mL
Activity [11]: inactive
Activity [12]: inactive
Activity [13]: inactive
Activity [14]: inactive
Activity [15]: inactive

CCN(CC)C1=CC(=O)C(C(=O)OC)C(c2ccccc2)C1 (stereo not drawn)
Activity [1]: inactive
Activity [2]: inactive

CCOC(=O)C1C(=O)C=C(N2CCOCC2)CC1c1ccccc1 (stereo not drawn)
Activity [1]: inactive
Activity [2]: inactive

COC(=O)C1C(=O)C=C(NCCc2ccccc2)CC1c1ccccc1 (stereo not drawn)
Activity [1]: inactive
Activity [2]: inactive

COC(=O)C1C(=O)C=C(N2CCN(c3ccc([N+](=O)[O-])cc3F)CC2)CC1c1ccccc1 (stereo not drawn)
Activity [1]: inactive
Activity [2]: inactive

COC(=O)C1C(=O)C=C(Nc2ccc(N3CCOCC3)c(F)c2)CC1C (stereo not drawn)
Activity [1]: inactive
Activity [2]: inactive

COC(=O)C1C(=O)C=C(Nc2ccc(N3CCOCC3)c(F)c2)CC1c1ccccc1 (stereo not drawn)
Activity [1]: inactive
Activity [2]: inactive

COC(=O)C1C(=O)C=C(N2CCCC2)CC1c1ccccc1 (stereo not drawn)
Activity [1]: inactive
Activity [2]: inactive

CCOC(=O)C1C(=O)C=C(N2CCOCC2)CC1C (stereo not drawn)
Activity [19]: Active

CCOC(=O)C1C(=O)C=C(N2CCN(c3ccc([N+](=O)[O-])cc3F)CC2)CC1c1ccccc1 (stereo not drawn)
Activity [1]: inactive
Activity [2]: inactive

CC(=O)NC[C@H]1CN(c2ccc(N3CCOCC3)c(F)c2)C(=O)O1 [LINEZOLID]
MIC [18]: 0.5 µg/mL (≈ 1.48 µM)
MIC [5]: 0.5 µg/mL (≈ 1.48 µM)
MIC [6]: 0.5 µg/mL (≈ 1.48 µM)
MIC [7]: 8 µg/mL (≈ 23.7 µM)
MIC [9]: 1 µg/mL (≈ 2.96 µM)
MIC [10]: 1 µg/mL (≈ 2.96 µM)
Activity [11]: inactive
Activity [12]: inactive
Activity [13]: inactive
Activity [14]: inactive
Activity [15]: inactive

CCOC(=O)C1C(=O)C=C(N(CC)CC)CC1c1ccccc1 (stereo not drawn)
Activity [1]: inactive
Activity [2]: inactive

CCOC(=O)C1C(=O)C=C(Nc2ccc(Cl)cc2)CC1c1ccccc1 (stereo not drawn)
Activity [16]: Active

CCOC(=O)C1C(=O)C=C(NCCCCc2ccccc2)CC1c1ccccc1 (stereo not drawn)
Activity [1]: inactive
Activity [2]: inactive

COC(=O)C1C(=O)C=C(Nc2ccc(F)cc2)CC1c1ccccc1 (stereo not drawn)
Activity [1]: inactive
Activity [2]: inactive

CCOC(=O)C1C(=O)C=C(NCCCc2ccccc2)CC1c1ccccc1 (stereo not drawn)
Activity [1]: inactive
Activity [2]: inactive

CCOC(=O)C1C(=O)C=C(Nc2ccc(N3CCOCC3)c(F)c2)CC1C (stereo not drawn)
Activity [1]: inactive
Activity [2]: inactive
MIC [17]: > 16 µg/mL
MIC [5]: > 16 µg/mL
MIC [7]: > 16 µg/mL
MIC [8]: > 16 µg/mL
MIC [10]: > 16 µg/mL
Activity [11]: inactive
Activity [12]: inactive
Activity [13]: inactive
Activity [14]: inactive
Activity [15]: inactive

CCOC(=O)C1C(=O)C=C(NCCc2ccccc2)CC1C (stereo not drawn)
Activity [3]: Active
